KCNQ1 pot – potentiators or activators of human KCNQ1 potassium channel. CHO-K1 KCNQ1, thallium flux FluxOR fluorescence; stronger effect = higher value. B-score at 10 µM. 310,000 tested, 0.35% active. AID 2648;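 active = fluorescence ratio B-score, a plate-corrected score, at least three library SD, with initial intensity B-score within 5 SD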
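Assay system: CHO-K1 cells stably expressing KCNQ1; Medium: assay buffer with matched DMSO; Also added: K+/Tl+ depolarizing stimulus; Dosing: single dose; Timing: dye 90 min, compound 20 min, room temperature; Measured by: kinetic FluxOR thallium fluorescence, 10-s 1-Hz baseline, 110-s post-stimulus read; Read-out: peak-minus-minimum fluorescence over initial fluorescence, negative-control normalized, B-scored.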
KCNK3 block – human KCNK3 channel inhibition, primary screen. O14649. 340,000 tested, 0.84% active. B-score at 10 µM. AID 602410. CHO-KCNK3 thallium flux, FluxOR fluorescence; stronger effect = lower value;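 active = B-score under library mean minus 4 SD, starting fluorescence ratio at most library mean plus 5 SD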;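 note: more negative B-score means stronger inhibition of thallium flux through KCNK3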
KCNQ1 inh – inhibitors of human KCNQ1 potassium channel; B-score at 10 µM; P51787; AID 2642; 310,000 tested, 1.3% active; CHO-K1 KCNQ1, FluxOR thallium flux fluorescence; stronger effect = higher value;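 active = compounds whose thallium flux B-score, printed positive for inhibition, exceeds three library SD while starting fluorescence stays within three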;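 note: channel opened by potassium depolarization with thallium stimulus after 20 min compound exposure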
Kir21 block – blocks the mouse Kir2.1 inward-rectifier potassium channel; B-score at 10 µM; 310,000 tested, 0.85% active; AID 1672; P35561; HEK293-Kir2.1, FluxOR thallium flux fluorescence; stronger effect = lower value;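 active = fluorescence ratio B-score at or below minus 3 SD of library scores, with starting-brightness B-score within 2 SD, cut at about -4.2 in these data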;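 note: channel flux triggered by added potassium and thallium sulfate stimulus; B-score of peak minus minimum fluorescence over baseline after thallium stimulus; more negative B-score means stronger Kir2.1 block with less thallium influx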
hERG protect – hERG (human) protection from proarrhythmic block | Q12809 | CHO-hERG, FluxOR thallium flux, dofetilide IC70 present | activation (rescue from dofetilide block), less the hit threshold, % at 10 µM | 310,000 tested, 0.51% active | AID 1511;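 active = activation above the mean of controls blocked by dofetilide plus 5 SD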;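 note: thallium influx through hERG after potassium depolarization seen as dye fluorescence rise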
KCNK9 inh – human KCNK9 channel inhibition; Q9NPC2; HEK293 KCNK9, FluxOR thallium flux fluorescence; stronger effect = lower value; B-score at 10 µM; 310,000 tested, 1.2% active;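 active = ratio B-score over 3 SD below the library mean, with starting fluorescence within 5 SD of its mean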;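 note: negative B-score means less thallium flux so channel inhibition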
KCNQ1 inh valid – reconfirmed blocker of the human KCNQ1 potassium channel; shares compounds with KCNQ1 inh; KCNQ1 cell line, FluxOR thallium flux fluorescence; inhibition, % at 10 µM; 1,600 tested, 93% active;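 active = primary screen active, with duplicate mean exceeding buffer control mean plus 3 SD of buffer wells, cut at about 28% in these data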
CHO KCNQ1 ctr – counter-screen for KCNQ1 inhibitors: effect in parental CHO cells. shares compounds with KCNQ1 inh. parental CHO-K1, FluxOR thallium flux fluorescence ratio; stronger effect = lower value; zero means no signal rise above baseline. fluorescence ratio (Tl flux) at 10 µM. 1,600 tested, 21% active;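 active = mean of duplicate thallium-flux fluorescence ratios in parental host cells more than 5 SD below the buffer control mean, cut at about 0.38 in these data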;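 note: ratio is peak minus minimum fluorescence divided by baseline fluorescence; actives read low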
KCNQ1 ephys val – blocks human KCNQ1 current in automated patch clamp. 490 tested, 20% active. shares compounds with KCNQ1 inh. calls only at 10 µM. KCNQ1-CHO cells;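 active = KCNQ1 current drop exceeding 3 SD of negative control wells, seen in both duplicate runs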;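 note: steady state current during a 2 s step from -80 to +40 mV; negative values mean current inhibition and positive values mean potentiation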
KCNQ2 inh – selectivity of KCNQ1 inhibitors: inhibition of rat KCNQ2 channel; AID 651746; inhibition, % at 10 µM; shares compounds with KCNQ1 inh; 1,600 tested, 71% active; KCNQ2 cells, FluxOR thallium flux fluorescence;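 active = mean percent inhibition of the KCNQ2 thallium signal more than 5 SD above the buffer-only control wells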;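 note: KCNQ2 expressed in CHO cells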
KCNQ1-KCNE1 inh – human KCNQ1/KCNE1 inhibition in KCNQ1 specificity screen | shares compounds with KCNQ1 inh | KCNQ1/KCNE1 cells, FluxOR thallium flux fluorescence | inhibition, % at 10 µM | 1,600 tested, 77% active;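 active = mean percent inhibition of duplicate wells above the buffer-only control mean plus 3 SD of those controls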
Large screens that a line does not name were inactive (follow-up assays come after a bar, where shown). In the library only some 3.7% were active in any assay of this set; here they are far more common.

CC(NC(=O)Nc1ccc(Cl)c(Cl)c1)C(c1ccccc1)N1CCOCC1 (stereo not drawn)	KCNQ1 inh 9 | KCNQ1 inh valid 105 | CHO KCNQ1 ctr inactive | KCNQ1 ephys val active | KCNQ2 inh 81% | KCNQ1-KCNE1 inh 79%
COc1ccc(NS(=O)(=O)c2ccc(NC(=O)c3ccc(N(C)S(C)(=O)=O)cc3)cc2)c(OC)c1	none
c1ccc(CN2CCN(c3ncnc4c3[nH]c3ccccc34)CC2)cc1	KCNQ1 inh 7 | KCNQ1 inh valid 132 | CHO KCNQ1 ctr inactive | KCNQ2 inh 120% | KCNQ1-KCNE1 inh 82%
CC(NC(=S)Nc1ccc(OC(F)F)c(Cl)c1)C(C)(C)C (stereo not drawn)	KCNQ1 inh 8 | KCNQ1 inh valid 60.5 | CHO KCNQ1 ctr inactive | KCNQ2 inh inactive | KCNQ1-KCNE1 inh 36.0%
Cc1ccc(Cn2nnc3c(=O)[nH]c(C4CCN(C(=O)Cc5cccs5)CC4)nc32)cc1	KCNQ1 inh 7 | KCNQ1 inh valid inactive | CHO KCNQ1 ctr inactive | KCNQ2 inh inactive | KCNQ1-KCNE1 inh inactive
Cc1ccc(N)cc1O	none (no result: KCNQ1 pot, KCNQ1 inh, Kir21 block, hERG protect, KCNK9 inh)
Cc1cccc(N(C(=O)c2snc(C(N)=O)c2N)C(C)C(=O)NCC2CCCO2)c1 (stereo not drawn)	none
CCOC(=O)N(C)c1ccc(C(O)(C(F)(F)F)C(F)(F)F)cc1	KCNQ1 inh 8 | KCNQ1 inh valid 74 | CHO KCNQ1 ctr inactive | KCNQ2 inh 79% | KCNQ1-KCNE1 inh 80%
CCOC(=O)C1=C(N)Oc2ccc3ccccc3c2C1c1cccc(O)c1 (stereo not drawn)	KCNQ1 inh 6 | KCNQ1 inh valid 116 | CHO KCNQ1 ctr inactive | KCNQ1 ephys val inactive | KCNQ2 inh 122% | KCNQ1-KCNE1 inh 123%
Cc1cc(C=NCCO)c(C)n1-c1cc(Cl)ccc1Cl	none
CC(=O)Nc1cccc(NC(=S)Nc2ccc(F)c(Cl)c2)c1	KCNQ1 inh 8 | KCNQ1 inh valid 61 | CHO KCNQ1 ctr inactive | KCNQ2 inh inactive | KCNQ1-KCNE1 inh inactive
CC1CN(S(=O)(=O)c2cccc(C(=O)Nc3ccccc3N3CCCCC3)c2)CC(C)O1 (stereo not drawn)	KCNQ1 inh 7 | KCNQ1 inh valid 75.5 | CHO KCNQ1 ctr inactive | KCNQ2 inh 113.7% | KCNQ1-KCNE1 inh 87.5%
CCOc1ccc(NC(=O)COC(=O)CCN2C(=O)C3CC=CCC3C2=O)cc1OCC (stereo not drawn)	none (no result: KCNQ1 pot, KCNQ1 inh, Kir21 block, hERG protect, KCNK9 inh)
COc1ccccc1CNC(=O)CCNS(=O)(=O)c1ccc2c(c1)CC(C)N2C(C)=O (stereo not drawn)	none
CCN(CC)S(=O)(=O)c1ccc(C)c(NC(=O)COC(=O)CCC(=O)c2cccs2)c1	none (no result: KCNQ1 pot, KCNQ1 inh, Kir21 block, hERG protect, KCNK9 inh)
CC[C@@H]1CC=C[C@H]2[C@H]1C(=O)N(Cc1ccccc1)[C@H]2c1ccoc1	KCNQ1 inh 9 | KCNQ1 inh valid 78.0 | CHO KCNQ1 ctr 0.377 | KCNQ2 inh 103.7% | KCNQ1-KCNE1 inh 114.5%
Cc1ccccc1NC(=O)Nc1ccc(C(F)(F)F)cc1	KCNQ1 inh 6 | KCNQ1 inh valid 134 | CHO KCNQ1 ctr inactive | KCNQ1 ephys val inactive | KCNQ2 inh 101% | KCNQ1-KCNE1 inh inactive
Cc1cc(NC(=O)CSc2nc3cc(Cl)ccc3s2)no1	none
Nc1nc(-c2ccccn2)nc(N)c1Cc1ccccc1F	none
Cc1cccc(N2CCN(C(=O)c3cc(COc4ccc(F)c(F)c4)on3)CC2)n1	none
O=C(c1ccccc1)c1sc(N2CCCCCC2)nc1-c1ccccc1	KCNQ1 inh 7 | KCNQ1 inh valid 124 | CHO KCNQ1 ctr inactive | KCNQ1 ephys val inactive | KCNQ2 inh 123% | KCNQ1-KCNE1 inh active
CC(=O)c1ccc2c(c1)N(CCCN(C)C)c1ccccc1S2	none (no result: KCNQ1 pot, KCNQ1 inh, Kir21 block, hERG protect, KCNK9 inh)
CC1CCC2(CC1)NC(=O)N(CC(=O)NCc1ccc(F)cc1)C2=O (stereo not drawn)	none (no result: KCNQ1 pot, KCNQ1 inh, Kir21 block, hERG protect, KCNK9 inh)
Cc1nnsc1SCCNC(=O)Nc1ccc(Cl)cc1	KCNQ1 inh 7 | KCNQ1 inh valid 67 | CHO KCNQ1 ctr inactive | KCNQ2 inh inactive | KCNQ1-KCNE1 inh 36%
COc1ccc(S(=O)(=O)N2CCC(C(=O)Nc3nnc(C)s3)CC2)cc1OC	none
